Measurements from ChEMBL document CHEMBL1129588, “Development of potent thrombin receptor antagonist peptides” (J Med Chem, 1996).
Starred links: 1 amine or outer side, 2 acyl side, 3 side chain; linkers in the order of their positions; H or OH if unused. Non-standard residues stand in square brackets, D forms with d. Residues, ends and D or L forms follow the SMILES beside them. *: point of attachment. X8 = C#CC(=O)c1cccc(N([C@@H](Cc2ccc(F)cc2)C(=O)[*:2])[*:1])c1; X9 = CCC(=O)c1cccc(N([C@@H](Cc2ccc(F)cc2)C(=O)[*:2])[*:1])c1; X3 = CC(=O)N(C(=O)/C=C/c1ccccc1)[C@@H](Cc1ccc(F)cc1)C(=O)*; Phe(4-guanidino) = N=C(N)Nc1ccc(C[C@H](N)C(=O)O)cc1; Phe(4-F) = N[C@@H](Cc1ccc(F)cc1)C(=O)O; 2Nal = N[C@@H](Cc1ccc2ccccc2c1)C(=O)O; X10 = O=C(c1c[nH]c2ccccc12)*; Thz = O=C(O)[C@@H]1CSCN1; X2 = O=S(=O)(c1cccs1)*

Tests used:
[1] = Concentration to stimulate human platelet aggregation; assay type: functional
In short: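 Peptides were added alone to gel-filtered human platelets, and aggregation was read by microtiter turbidity. EC₅₀ is the concentration stimulating 50% of maximum aggregation. N is the number of determinations. A peptide is called a partial agonist where maximum aggregation was not reached experimentally.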

[2] = molecular target: T1, Proteinase-activated receptor 1 (Homo sapiens, UniProt P25116)
T1 sequence (P25116 whole entry): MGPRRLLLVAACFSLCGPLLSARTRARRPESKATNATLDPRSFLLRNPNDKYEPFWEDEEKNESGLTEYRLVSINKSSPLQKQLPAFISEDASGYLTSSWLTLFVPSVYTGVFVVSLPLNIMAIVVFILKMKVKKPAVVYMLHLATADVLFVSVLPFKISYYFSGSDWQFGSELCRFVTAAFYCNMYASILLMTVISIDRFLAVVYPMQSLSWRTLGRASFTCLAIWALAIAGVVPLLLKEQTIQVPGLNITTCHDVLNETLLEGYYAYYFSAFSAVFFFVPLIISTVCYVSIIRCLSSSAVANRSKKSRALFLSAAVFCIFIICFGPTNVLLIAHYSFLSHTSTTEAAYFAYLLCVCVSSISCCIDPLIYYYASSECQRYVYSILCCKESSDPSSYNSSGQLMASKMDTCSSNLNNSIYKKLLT

SMILES | EC50 [1] [nM] | IC50 [2] [nM]
CC(C)C[C@H](NC(=O)[C@H](CC(C)C)NC(=O)[C@H](Cc1ccc(NC(=N)N)cc1)NC(=O)[C@@H](N)CO)C(=O)N[C@@H](CCCN=C(N)N)C(N)=O | > 300000 | –
CC(C)C[C@H](NC(=O)[C@H](Cc1ccc(NC(=N)N)cc1)NC(=O)[C@H](Cc1ccc(F)cc1)NC(=O)[C@@H](N)CO)C(=O)N[C@@H](CCCN=C(N)N)C(N)=O (H-S[Phe(4-F)][Phe(4-guanidino)]LR-NH2) | 40 | –
CC(C)C[C@H](NC(=O)[C@H](CC(C)C)NC(=O)[C@H](Cc1ccc(I)cc1)NC(=O)[C@@H](N)CO)C(=O)N[C@@H](CCCN=C(N)N)C(N)=O | 9270 | –
CC(C)C[C@H](NC(=O)[C@H](CC(C)C)NC(=O)[C@H](Cc1ccc(F)cc1)NC(=O)[C@@H](N)CO)C(=O)N[C@@H](CCCN=C(N)N)C(N)=O | 130 | –
CC(C)C[C@H](NC(=O)[C@H](Cc1ccc(F)cc1)NC(=O)[C@H](Cc1ccc(F)cc1)NC(=O)[C@@H](N)CO)C(=O)N[C@@H](CCCN=C(N)N)C(N)=O (H-S[Phe(4-F)][Phe(4-F)]LR-NH2) | 100 | –
CC(C)C[C@H](NC(=O)[C@H](CC(C)C)NC(=O)[C@H](CCc1ccccc1)NC(=O)[C@@H](N)CO)C(=O)N[C@@H](CCCN=C(N)N)C(N)=O | > 300000 | –
CC(C)C[C@H](NC(=O)[C@H](CC(C)C)NC(=O)[C@H](Cc1ccccc1)NC(=O)[C@@H](N)CO)C(=O)N[C@@H](CCCN=C(N)N)C(N)=O | 400 | –
CC(C)C[C@H](NC(=O)[C@H](Cc1ccc2ccccc2c1)NC(=O)[C@H](Cc1ccc(F)cc1)NC(=O)[C@@H](N)CO)C(=O)N[C@@H](CCCN=C(N)N)C(N)=O (H-S[Phe(4-F)][2Nal]LR-NH2) | 80 | –
CC(=O)N1CSC[C@H]1C(=O)N[C@@H](Cc1ccccc1)C(=O)N[C@@H](CC(C)C)C(=O)N[C@@H](CC(C)C)C(=O)N[C@@H](CCCN=C(N)N)C(N)=O (Ac-[Thz]FLLR-NH2) | > 300000 | –
CC(=O)N(C(=O)/C=C/c1ccccc1)[C@@H](Cc1ccc(F)cc1)C(=O)NC(=O)NCCC[C@H](NC(=O)[C@H](CC(C)C)NC(=O)[C@@H](N)CCCN=C(N)N)C(=O)O | – | 1040
CC(=O)N(c1ccc(F)cc1)[C@@H](Cc1ccc(F)cc1)C(=O)N[C@@H](Cc1ccc(NC(=N)N)cc1)C(=O)N[C@@H](CC(C)C)C(=O)N[C@@H](CCCN=C(N)N)C(N)=O | – | 350
CC(=O)N(C(=O)/C=C/c1ccccc1)[C@@H](Cc1cccnc1)C(=O)N[C@@H](Cc1ccc(NC(=N)N)cc1)C(=O)N[C@@H](CC(C)C)C(=O)N[C@@H](CCCN=C(N)N)C(N)=O | – | 3440
CC(=O)N(C(=O)/C=C/c1ccccc1)[C@@H](Cc1ccc(F)cc1)C(=O)N[C@@H](Cc1ccc(NC(=N)N)cc1)C(=O)N[C@@H](CCCN)C(N)=O | – | 870
CC(=O)N(C(=O)/C=C/c1ccc(C)cc1)[C@@H](Cc1ccc(F)cc1)C(=O)N[C@@H](Cc1ccc(NC(=N)N)cc1)C(=O)N[C@@H](CC(C)C)C(=O)N[C@@H](CCCN=C(N)N)C(N)=O (stereo in doubt; 45) | – | 34
CC(=O)N(C(=O)/C=C/c1ccccc1)[C@@H](Cc1ccc(F)cc1)C(=O)N[C@@H](CCCCN=C(N)N)C(=O)N[C@@H](CC(C)C)C(=O)N[C@@H](CCCN=C(N)N)C(N)=O | – | 12
CC(=O)N(c1cccs1)[C@@H](Cc1ccc(F)cc1)C(=O)N[C@@H](Cc1ccc(NC(=N)N)cc1)C(=O)N[C@@H](CC(C)C)C(=O)N[C@@H](CCCN=C(N)N)C(N)=O | – | 260
CC(=O)N(C1CCCC1)[C@@H](Cc1ccc(F)cc1)C(=O)N[C@@H](Cc1ccc(NC(=N)N)cc1)C(=O)N[C@@H](CC(C)C)C(=O)N[C@@H](CCCN=C(N)N)C(N)=O | – | 370
CC(=O)N(Oc1c[nH]c2ccccc12)[C@@H](Cc1ccc(F)cc1)C(=O)N[C@@H](Cc1ccc(NC(=N)N)cc1)C(=O)N[C@@H](CC(C)C)C(=O)N[C@@H](CCCN=C(N)N)C(N)=O | – | 130
CCC(=O)c1cccc(N(C(C)=O)[C@@H](Cc2ccc(F)cc2)C(=O)N[C@@H](Cc2ccc(NC(=N)N)cc2)C(=O)N[C@@H](CC(C)C)C(=O)N[C@@H](CCCN=C(N)N)C(=O)N[C@@H](CCCN=C(N)N)C(N)=O)c1 (Ac-[X9][Phe(4-guanidino)]LRR-NH2) | – | 9
CC(=O)N(C(=O)COc1ccccc1)[C@@H](Cc1ccc(F)cc1)C(=O)N[C@@H](Cc1ccc(NC(=N)N)cc1)C(=O)N[C@@H](CC(C)C)C(=O)N[C@@H](CCCN=C(N)N)C(N)=O | – | 21
CC(=O)N(C(=O)/C=C/c1ccccc1)[C@@H](Cc1ccc(F)cc1)C(=O)N[C@@H](Cc1ccc([N+](=O)[O-])cc1)C(=O)N[C@@H](CC(C)C)C(=O)N[C@@H](CCCN=C(N)N)C(N)=O | – | 7550

SMILES | EC50 [1] [nM] | IC50 [2] [nM]
CC(=O)N(C(=O)/C=C/c1ccc(C)cc1)[C@@H](Cc1ccc(F)cc1)C(=O)N[C@@H](Cc1ccc(NC(=N)N)cc1)C(=O)N[C@@H](CC(C)C)C(=O)N[C@@H](CCCN=C(N)N)C(N)=O (stereo in doubt; 63) | – | 43
CC(=O)N(C(=O)/C=C/c1ccc(F)cc1)[C@@H](Cc1ccc(F)cc1)C(=O)N[C@@H](Cc1ccc(NC(=N)N)cc1)C(=O)N[C@@H](CC(C)C)C(=O)N[C@@H](CCCN=C(N)N)C(N)=O (stereo in doubt; 43) | – | 20
CC(=O)N(c1ccccc1F)[C@@H](Cc1ccc(F)cc1)C(=O)N[C@@H](Cc1ccc(NC(=N)N)cc1)C(=O)N[C@@H](CC(C)C)C(=O)N[C@@H](CCCN=C(N)N)C(N)=O | – | 560
CC(=O)N(C(=O)/C=C/c1ccccc1)[C@@H](Cc1ccc(F)cc1)C(=O)N[C@@H](Cc1ccc(NC(=N)N)cc1)C(=O)N[C@@H](CC(C)C)C(=O)N[C@@H](CCCN)C(=O)CC(N)=O | – | 44
CC(C)C[C@H](NC(=O)[C@H](Cc1ccc(NC(=N)N)cc1)NC(=O)[C@H](Cc1ccc(F)cc1)NC(=O)c1c[nH]c2ccccc12)C(=O)N[C@@H](CCCN=C(N)N)C(N)=O (X10-[Phe(4-F)][Phe(4-guanidino)]LR-NH2) | – | 19
CCCCC/C=C/CC(=O)N(C(C)=O)[C@@H](Cc1ccc(F)cc1)C(=O)N[C@@H](Cc1ccc(NC(=N)N)cc1)C(=O)N[C@@H](CC(C)C)C(=O)N[C@@H](CCCN=C(N)N)C(N)=O | – | 35
CC(=O)N(c1cccnc1)[C@@H](Cc1ccc(F)cc1)C(=O)N[C@@H](Cc1ccc(NC(=N)N)cc1)C(=O)N[C@@H](CC(C)C)C(=O)N[C@@H](CCCN=C(N)N)C(N)=O | – | 950
CC(C)C[C@H](NC(=O)[C@H](Cc1ccc(NC(=N)N)cc1)NC(=O)[C@H](Cc1ccc(F)cc1)NS(=O)(=O)c1cccs1)C(=O)N[C@@H](CCCN=C(N)N)C(N)=O (X2-[Phe(4-F)][Phe(4-guanidino)]LR-NH2) | – | 8950
CC(=O)N(C(=O)/C=C/c1ccccc1)[C@@H](Cc1ccc(F)cc1)C(=O)N[C@@H](CCc1ccccc1)C(=O)N[C@@H](CC(C)C)C(=O)N[C@@H](CCCN=C(N)N)C(N)=O | – | 630
CC(=O)N(C(=O)/C=C/c1ccccc1)[C@@H](Cc1ccc(F)cc1)C(=O)N[C@@H](CCCCN=C(N(C)C)N(C)C)C(=O)N[C@@H](CC(C)C)C(=O)N[C@@H](CCCN=C(N)N)C(N)=O | – | 130
C#CC(=O)c1cccc(N(C(C)=O)[C@@H](Cc2ccc(F)cc2)C(=O)N[C@@H](Cc2ccc(NC(=N)N)cc2)C(=O)N[C@@H](CC(C)C)C(=O)N[C@@H](CCCN=C(N)N)C(=O)N[C@@H](CCCN=C(N)N)C(N)=O)c1 (Ac-[X8][Phe(4-guanidino)]LRR-NH2) | – | 4
CC(=O)N(C(=O)Cc1cccc2ccccc12)[C@@H](Cc1ccc(F)cc1)C(=O)N[C@@H](Cc1ccc(NC(=N)N)cc1)C(=O)N[C@@H](CC(C)C)C(=O)N[C@@H](CCCN=C(N)N)C(N)=O | – | 1630
CC(=O)N(c1ccccc1)[C@@H](Cc1ccc(F)cc1)C(=O)N[C@@H](Cc1ccc(NC(=N)N)cc1)C(=O)N[C@@H](CC(C)C)C(=O)N[C@@H](CCCN=C(N)N)C(N)=O | – | 680
CC(=O)N(C(=O)/C=C/c1ccccc1)[C@@H](Cc1ccc(F)cc1)C(=O)N[C@@H](Cc1ccc(NC(=N)N)cc1)C(=O)N[C@@H](CC(C)C)C(=O)N[C@@H](CCCN=C(N)N)C(=O)N[C@@H](CCCN=C(N)N)C(N)=O (X3-[Phe(4-guanidino)]LRR-NH2) | – | 7.5
COc1ccc(C[C@H](NC(=O)[C@H](Cc2ccc(F)cc2)N(C(C)=O)C(=O)/C=C/c2ccccc2)C(=O)N[C@@H](CC(C)C)C(=O)N[C@@H](CCCN=C(N)N)C(N)=O)cc1 | – | 1180
CC(=O)N(C(=O)c1ccc(-c2ccccc2)cc1)[C@@H](Cc1ccc(F)cc1)C(=O)N[C@@H](Cc1ccc(NC(=N)N)cc1)C(=O)N[C@@H](CC(C)C)C(=O)N[C@@H](CCCN=C(N)N)C(N)=O | – | 46
CC(=O)N(C(=O)/C=C/c1ccccc1)[C@@H](Cc1ccc(F)cc1)C(=O)N[C@@H](Cc1ccc(N)cc1)C(=O)N[C@@H](CC(C)C)C(=O)N[C@@H](CCCN=C(N)N)C(N)=O | – | 370
CC(=O)N(C(=O)/C=C/c1ccccc1)[C@@H](Cc1ccc(F)cc1)C(=O)N[C@@H](Cc1ccc(NC(=N)N)cc1)C(=O)N[C@@H](CC(C)C)C(=O)N[C@@H](CCCN=C(N)N)C(=O)N[C@@H](CCCN)C(=O)CC(N)=O | – | 16.6
CCCC(=O)c1ccc(N(C(C)=O)[C@@H](Cc2ccc(F)cc2)C(=O)N[C@@H](Cc2ccc(NC(=N)N)cc2)C(=O)N[C@@H](CC(C)C)C(=O)N[C@@H](CCCN=C(N)N)C(N)=O)cc1 | – | 1260
CC(=O)N(C(=O)/C=C/c1ccc(O)cc1)[C@@H](Cc1ccc(F)cc1)C(=O)N[C@@H](Cc1ccc(NC(=N)N)cc1)C(=O)N[C@@H](CC(C)C)C(=O)N[C@@H](CCCN=C(N)N)C(N)=O | – | 62
CC(=O)N(C(=O)/C=C/c1ccccc1)[C@@H](Cc1ccc(F)cc1)C(=O)N[C@@H](CCN=C(N)N)C(=O)N[C@@H](CC(C)C)C(=O)N[C@@H](CCCN=C(N)N)C(N)=O | – | 28
